Columns and labels:
Conditions in all cases: tested as the 18F-labelled form
[1] = target: Sodium-dependent serotonin transporter (Rattus norvegicus) (UniProt P31652); test: Specific binding of [18F]AFA in rat striatum after GBR-12935 treatment; n=3; type: functional, tissue-based
Method in brief: (§1)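 Rats, three per group, were pretreated iv with blocker at 2 mg/kg in saline, or with saline as control, 10–15 min before tail-vein F-18 radioligand (about 20 µCi). Killed at 60 min and regional %ID/g determined. Specific binding = (region activity − cerebellum activity)/cerebellum activity; mean ± SD.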

[2] = target: Sodium-dependent serotonin transporter (Rattus norvegicus) (UniProt P31652); test: Specific binding of [18F]AFA in rat thalamus after GBR-12935 treatment; n=3; type: functional, tissue-based; method in brief: as §1
[3] = target: Sodium-dependent serotonin transporter (Rattus norvegicus) (UniProt P31652); test: Specific binding of [18F]-AFA in rat striatum after citalopram treatment; n=3; type: functional, tissue-based; method in brief: as §1
[4] = target: Sodium-dependent serotonin transporter (Rattus norvegicus) (UniProt P31652); test: Specific binding of [18F]-AFA in rat striatum after nisoxetine treatment; n=3; type: functional, tissue-based; method in brief: as §1
[5] = target: Sodium-dependent serotonin transporter (Rattus norvegicus) (UniProt P31652); test: Specific binding of [18F]AFA in rat thalamus after citalopram treatment; n=3; type: functional, tissue-based; method in brief: as §1
[6] = target: Sodium-dependent serotonin transporter (Rattus norvegicus) (UniProt P31652); test: Specific binding of [18F]AFA in rat thalamus after nisoxetine treatment; n=3; type: functional, tissue-based; method in brief: as §1
[7] = target: Sodium-dependent serotonin transporter (Rattus norvegicus) (UniProt P31652); test: Specific binding of [18F]AFA in rat hippocampus after GBR-12935 treatment; n=3; type: functional, tissue-based; method in brief: as §1
[8] = target: Sodium-dependent serotonin transporter (Rattus norvegicus) (UniProt P31652); test: Specific binding of [18F]AFA in rat hypothalamus after GBR-12935 treatment; n=3; type: functional, tissue-based; method in brief: as §1
[9] = target: Sodium-dependent serotonin transporter (Rattus norvegicus) (UniProt P31652); test: Specific binding of [18F]AFA in rat hippocampus after citalopram treatment; n=3; type: functional, tissue-based; method in brief: as §1
[10] = target: Sodium-dependent serotonin transporter (Rattus norvegicus) (UniProt P31652); test: Specific binding of [18F]AFA in rat hippocampus after nisoxetine treatment; n=3; type: functional, tissue-based; method in brief: as §1
[11] = target: Sodium-dependent serotonin transporter (Rattus norvegicus) (UniProt P31652); test: Specific binding of [18F]AFA in rat frontal cortex after GBR-12935 treatment; n=3; type: functional, tissue-based; method in brief: as §1
[12] = target: Sodium-dependent serotonin transporter (Rattus norvegicus) (UniProt P31652); test: Specific binding of [18F]AFA in rat hypothalamus after citalopram treatment; n=3; type: functional, tissue-based; method in brief: as §1
[13] = target: Sodium-dependent serotonin transporter (Rattus norvegicus) (UniProt P31652); test: Specific binding of [18F]AFA in rat hypothalamus after nisoxetine treatment; n=3; type: functional, tissue-based; method in brief: as §1
[14] = target: Sodium-dependent serotonin transporter (Rattus norvegicus) (UniProt P31652); test: Specific binding of [18F]AFA in rat frontal cortex after citalopram treatment; n=3; type: functional, tissue-based; method in brief: as §1
[15] = target: Sodium-dependent serotonin transporter (Rattus norvegicus) (UniProt P31652); test: Specific binding of [18F]AFA in rat frontal cortex after nisoxetine treatment; n=3; type: functional, tissue-based; method in brief: as §1
[16] = target: Sodium-dependent serotonin transporter (Rattus norvegicus) (UniProt P31652); test: Specific binding in rat hypothalamus at 10 min postinjection in vivo; type: functional, organism-based
Method in brief: (§2)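 Male Sprague-Dawley rats, n=3 per time point, received about 20 µCi of F-18 radioligand in saline iv by tail vein and were killed at 10–120 min. %ID/g was measured with decay and tail-residual correction. Hypothalamic specific binding = (%ID/g hypothalamus − %ID/g cerebellum)/%ID/g cerebellum; mean ± SD.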

[17] = target: Sodium-dependent serotonin transporter (Rattus norvegicus) (UniProt P31652); test: Specific binding in rat hypothalamus at 30 min postinjection in vivo; type: functional, organism-based; method in brief: as §2
[18] = target: Sodium-dependent serotonin transporter (Rattus norvegicus) (UniProt P31652); test: Specific binding in rat hypothalamus at 60 min postinjection in vivo; type: functional, organism-based; method in brief: as §2
[19] = target: Sodium-dependent serotonin transporter (Rattus norvegicus) (UniProt P31652); test: Specific binding in rat hypothalamus at 90 min postinjection in vivo; type: functional, organism-based; method in brief: as §2
[20] = target: Sodium-dependent serotonin transporter (Rattus norvegicus) (UniProt P31652); test: Specific binding in rat hypothalamus at 120 min postinjection in vivo; type: functional, organism-based; method in brief: as §2
[21] = species: Rattus norvegicus; test: Regional uptake of [18F]AFA in blood of rat pretreated with compound 7c; n=3; type: functional, organism-based
[22] = species: Rattus norvegicus; test: Regional uptake of [18F]AFA in striatum of rat pretreated with compound 7c; n=3; type: functional, organism-based
[23] = species: Rattus norvegicus; test: Regional uptake of [18F]AFA in thalamus of rat pretreated with compound 7c; n=3; type: functional, organism-based
[24] = species: Rattus norvegicus; test: Regional uptake of [18F]AFA in cerebellum of rat pretreated with compound 7c; n=3; type: functional, organism-based
[25] = species: Rattus norvegicus; test: Regional uptake of [18F]-AFA in blood of rat pretreated with compound GBR-12935; n=3; type: functional, organism-based
Method in brief: (§3)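 Male Sprague-Dawley rats, three per group, received blocker (2 mg/kg iv in saline) or saline only (controls) 10–15 min before about 20 µCi of tail-vein F-18 radioligand. Killed 60 min after tracer. Blood and brain regions weighed and gamma-counted. %ID/g was decay- and tail-corrected; mean ± SD.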

[26] = species: Rattus norvegicus; test: Regional uptake of [18F]AFA in hippocampus of rat pretreated with compound 7c; n=3; type: functional, organism-based
[27] = species: Rattus norvegicus; test: Regional uptake of [18F]AFA in hypothalamus of rat pretreated with compound 7c; n=3; type: functional, organism-based
[28] = species: Rattus norvegicus; test: Regional uptake of [18F]-AFA in blood of rat pretreated with compound citalopram; n=3; type: functional, organism-based; method in brief: as §3
[29] = species: Rattus norvegicus; test: Regional uptake of [18F]AFA in blood of rat pretreated with compound nisoxetine; n=3; type: functional, organism-based; method in brief: as §3
[30] = species: Rattus norvegicus; test: Regional uptake of [18F]-AFA in frontal cortex of rat pretreated with compound 7c; n=3; type: functional, organism-based
[31] = species: Rattus norvegicus; test: Regional uptake of [18F]-AFA in striatum of rat pretreated with compound GBR-12935; n=3; type: functional, organism-based; method in brief: as §3
[32] = species: Rattus norvegicus; test: Regional uptake of [18F]AFA in thalamus of rat pretreated with compound GBR-12935; n=3; type: functional, organism-based; method in brief: as §3
[33] = species: Rattus norvegicus; test: Regional uptake of [18F]AFA in striatum of rat pretreated with compound citalopram; n=3; type: functional, organism-based; method in brief: as §3
[34] = species: Rattus norvegicus; test: Regional uptake of [18F]AFA in striatum of rat pretreated with compound nisoxetine; n=3; type: functional, organism-based; method in brief: as §3
[35] = species: Rattus norvegicus; test: Regional uptake of [18F]AFA in thalamus of rat pretreated with compound citalopram; n=3; type: functional, organism-based; method in brief: as §3
[36] = species: Rattus norvegicus; test: Regional uptake of [18F]AFA in thalamus of rat pretreated with compound nisoxetine; n=3; type: functional, organism-based; method in brief: as §3
[37] = species: Rattus norvegicus; test: Regional uptake of [18F]AFA in hippocampus of rat pretreated with compound GBR-12935; n=3; type: functional, organism-based; method in brief: as §3
[38] = species: Rattus norvegicus; test: Regional uptake of [18F]AFA in cerebellum of rat pretreated with compound citalopram; n=3; type: functional, organism-based; method in brief: as §3
[39] = species: Rattus norvegicus; test: Regional uptake of [18F]AFA in cerebellum of rat pretreated with compound nisoxetine; n=3; type: functional, organism-based; method in brief: as §3
[40] = species: Rattus norvegicus; test: Regional uptake of [18F]AFA in hypothalamus of rat pretreated with compound GBR-12935; n=3; type: functional, organism-based; method in brief: as §3
[41] = species: Rattus norvegicus; test: Regional uptake of [18F]AFA in hippocampus of rat pretreated with compound citalopram; n=3; type: functional, organism-based; method in brief: as §3
[42] = species: Rattus norvegicus; test: Regional uptake of [18F]AFA in hippocampus of rat pretreated with compound nisoxetine; n=3; type: functional, organism-based; method in brief: as §3
[43] = species: Rattus norvegicus; test: Regional uptake of [18F]AFA in frontal cortex of rat pretreated with compound GBR-12935; n=3; type: functional, organism-based; method in brief: as §3
[44] = species: Rattus norvegicus; test: Regional uptake of [18F]-AFA in hypothalamus of rat pretreated with compound nisoxetine; n=3; type: functional, organism-based; method in brief: as §3
[45] = species: Rattus norvegicus; test: Regional uptake of [18F]AFA in frontal cortex of rat pretreated with compound citalopram; n=3; type: functional, organism-based; method in brief: as §3
[46] = species: Rattus norvegicus; test: Regional uptake of [18F]AFA in frontal cortex of rat pretreated with compound nisoxetine; n=3; type: functional, organism-based; method in brief: as §3
[47] = species: Rattus norvegicus; test: Regional uptake of [18F]AFA in cerebellum of rat pretreated with compound GBR-12935; n=3; type: functional, organism-based; method in brief: as §3
[48] = species: Rattus norvegicus; test: Regional uptake of [18F]AFA in hypothalamus of rat pretreated with compound citalopram; n=3; type: functional, organism-based; method in brief: as §3

Sodium-dependent serotonin transporter (Rattus norvegicus), sequence (P31652 whole entry): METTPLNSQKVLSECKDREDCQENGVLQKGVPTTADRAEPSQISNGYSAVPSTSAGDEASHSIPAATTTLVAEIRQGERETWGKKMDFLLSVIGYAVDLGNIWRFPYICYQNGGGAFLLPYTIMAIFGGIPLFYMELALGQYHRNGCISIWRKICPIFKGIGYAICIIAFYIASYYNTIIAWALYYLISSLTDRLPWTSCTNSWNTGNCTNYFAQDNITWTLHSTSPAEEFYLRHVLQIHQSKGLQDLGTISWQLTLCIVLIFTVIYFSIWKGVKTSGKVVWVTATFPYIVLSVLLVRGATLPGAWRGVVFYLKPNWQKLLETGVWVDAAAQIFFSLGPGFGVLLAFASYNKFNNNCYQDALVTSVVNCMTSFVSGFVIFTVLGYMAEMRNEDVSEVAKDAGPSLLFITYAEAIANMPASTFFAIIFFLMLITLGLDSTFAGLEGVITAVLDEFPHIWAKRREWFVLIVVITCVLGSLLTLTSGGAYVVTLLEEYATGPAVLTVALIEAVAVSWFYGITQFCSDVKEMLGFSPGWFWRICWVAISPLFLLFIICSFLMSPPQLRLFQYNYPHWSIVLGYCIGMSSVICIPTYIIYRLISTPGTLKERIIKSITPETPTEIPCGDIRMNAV

SMILES: CN(C)Cc1ccccc1Sc1ccc(F)cc1N
- Specific binding [1]: 2.56 %ID/g
- Specific binding [2]: 4.57 %ID/g
- Specific binding [3]: 0.6 %ID/g
- Specific binding [4]: 2.45 %ID/g
- Specific binding [5]: 0.98 %ID/g
- Specific binding [6]: 3.53 %ID/g
- Specific binding [7]: 2.21 %ID/g
- Specific binding [8]: 4.3 %ID/g
- Specific binding [9]: 0.81 %ID/g
- Specific binding [10]: 1.96 %ID/g
- Specific binding [11]: 2.81 %ID/g
- Specific binding [12]: 0.65 %ID/g
- Specific binding [13]: 3.82 %ID/g
- Specific binding [14]: 0.64 %ID/g
- Specific binding [15]: 2.88 %ID/g
- Specific binding [16]: 0.89 %ID/g
- Specific binding [17]: 2.23 %ID/g
- Specific binding [18]: 4.09 %ID/g
- Specific binding (dimensionless ratio) [19]: 5.61
- Specific binding (dimensionless ratio) [20]: 4.92
- Uptake [21]: 0.07 %ID/g
- Uptake [22]: 0.12 %ID/g
- Uptake [23]: 0.15 %ID/g
- Uptake [24]: 0.06 %ID/g
- Uptake [25]: 0.09 %ID/g
- Uptake [26]: 0.13 %ID/g
- Uptake [27]: 0.13 %ID/g
- Uptake [28]: 0.08 %ID/g
- Uptake [29]: 0.1 %ID/g
- Uptake [30]: 0.14 %ID/g
- Uptake [31]: 0.28 %ID/g
- Uptake [32]: 0.36 %ID/g
- Uptake [33]: 0.1 %ID/g
- Uptake [34]: 0.31 %ID/g
- Uptake [35]: 0.13 %ID/g
- Uptake [36]: 0.47 %ID/g
- Uptake [37]: 0.28 %ID/g
- Uptake [38]: 0.06 %ID/g
- Uptake [39]: 0.09 %ID/g
- Uptake [40]: 0.43 %ID/g
- Uptake [41]: 0.11 %ID/g
- Uptake [42]: 0.28 %ID/g
- Uptake [43]: 0.33 %ID/g
- Uptake [44]: 0.48 %ID/g
- Uptake [45]: 0.11 %ID/g
- Uptake [46]: 0.36 %ID/g
- Uptake [47]: 0.09 %ID/g
- Uptake [48]: 0.1 %ID/g

From ChEMBL document CHEMBL1145212, “Fluorinated diaryl sulfides as serotonin transporter ligands: synthesis, structure-activity relationship study, and in vivo evaluation of fluorine-18-labeled compounds as PET imaging agents” (J Med Chem, 2005)
